# Source: PubChem
# MrgX1 antagonist = antagonists of human MrgX1 receptor; MRGX1-HEK293 calcium flux, Fluo-4, BAM8-22 antagonism; stronger effect = lower value; B-score at 10 µM; 310,000 compounds, 1.3% hits; AID 588676;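 active = calcium-response B-score plate-corrected more than 3 library SD below zero, starting fluorescence within 5 deviations, no agonist response on first addition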;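 also: peak minus trough fluorescence over baseline after final BAM8-22 challenge near maximal dose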
# Target sequence (Q96LB2 whole entry, looked up): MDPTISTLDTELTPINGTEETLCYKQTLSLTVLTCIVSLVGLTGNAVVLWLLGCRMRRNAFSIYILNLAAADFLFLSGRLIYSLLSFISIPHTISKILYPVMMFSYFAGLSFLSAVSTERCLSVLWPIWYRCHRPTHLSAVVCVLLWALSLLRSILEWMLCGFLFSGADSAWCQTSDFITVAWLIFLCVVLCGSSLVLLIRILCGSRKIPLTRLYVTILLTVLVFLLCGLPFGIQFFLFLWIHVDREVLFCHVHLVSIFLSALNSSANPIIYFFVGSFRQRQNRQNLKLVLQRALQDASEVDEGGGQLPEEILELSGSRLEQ
# RGS4 block = inhibitors of human RGS4; P49798; HEK293 M3R/RGS4 inducible, Fluo-4 calcium flux; stronger effect = higher value; triggered by carbachol at its EC20; B-score at 10 µM; 310,000 compounds, 0.45% hits;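 active = B-score, a plate-corrected calcium signal, over three deviations above library mean, with baseline fluorescence within five deviations of library mean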;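 also: RGS4 expression induced by doxycycline in cells with stable M3 receptor; B-score is computed from the integrated fluorescence ratio over baseline after carbachol; higher B-score means a larger calcium signal and so more RGS4 inhibition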
# Target sequence (P49798 whole entry, looked up): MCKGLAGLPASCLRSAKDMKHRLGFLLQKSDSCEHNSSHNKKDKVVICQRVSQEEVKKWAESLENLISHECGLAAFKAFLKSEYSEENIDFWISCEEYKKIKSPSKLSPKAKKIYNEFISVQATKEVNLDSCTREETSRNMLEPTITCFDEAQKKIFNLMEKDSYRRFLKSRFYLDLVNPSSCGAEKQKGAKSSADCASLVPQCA
# MrgX1 PAM = human MrgX1 positive allosteric modulation, primary screen | Q96LB2 | MrgX1-HEK293, Fluo-4 calcium flux, FDSS; stronger effect = higher value | B-score at 10 µM | 310,000 compounds, 0.63% hits | AID 588675;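 active = plate-corrected calcium response at least 3 library SD above typical, normal starting fluorescence, not activating the receptor alone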;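 also: compound read alongside a low EC10 to EC30 dose of BAM8-22 agonist; peak minus trough fluorescence over baseline measured at the second addition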
# MrgX1 ag = human MrgX1 receptor agonism, primary screen; Q96LB2; MrgX1-HEK293 cells, Fluo-4 calcium fluorescence, agonist mode; stronger effect = higher value; B-score at 10 µM; 310,000 compounds, 0.44% hits; AID 588627;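 active = calcium response B-score plate-corrected fluorescence ratio at least 3 library SD, with starting fluorescence B-score inside 5 SD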
#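 System – MrgX1-expressing HEK293 cells · Incubation – cells plated overnight, dye loaded 0.5 h 37 °C, 0.5 h room temperature · Technique – kinetic Fluo-4 NW fluorescence of intracellular calcium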
# RGS4 pot = RGS4 potentiation or activation. HEK293 M3R/inducible RGS4, carbachol calcium flux Fluo4; stronger effect = lower value. 310,000 compounds, 0.92% hits. B-score at 10 µM. AID 463111;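 active = B-score of the integrated calcium signal more than 4 SD below the library mean, with starting fluorescence not abnormally high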;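 also: negative B-score means reduced calcium response which marks RGS4 activation or potentiation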
#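 Assay system: Inducible-RGS4 HEK293 cells carrying M3 receptor | Schedule: Compound preincubation 20 min at room temperature before agonist | Signal: Kinetic calcium fluorescence imaging with Fluo4-AM dye, 2 µM | Read-out basis: B score from integrated fluorescence ratio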
# MrgX1 ant reconf = confirmation of human MrgX1 receptor antagonists; shares compounds with MrgX1 antagonist; MrgX1-HEK293, BAM8-22 calcium flux, Fluo-4; stronger effect = lower value; remaining BAM8-22 calcium response % of control (stronger effect = lower value), % at 10 µM; 2,300 compounds, 19% hits;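 active = remaining agonist calcium response no higher than 100% minus 3 SD of agonist-only control wells, with starting fluorescence near control levels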;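 also: agonist BAM8-22 given at a near maximal EC90 to ECmax level; peak minus minimum fluorescence divided by baseline after agonist addition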
# HEK293 Ca flux = MrgX1 antagonist counter-screen hit in parental HEK293 cells. AID 624111. shares compounds with MrgX1 antagonist. Fluo-4 calcium fluorescence, FDSS. fluorescence ratio F(max-min)/F0 at 10 µM. 4,000 compounds, 2% hits;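 active = duplicate-averaged calcium fluorescence ratio at least three times the standard deviation of buffer wells, a nonspecific response in parental cells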
# HEK293 Ca counter = activity in parental HEK293 cells without MrgX1. shares compounds with MrgX1 antagonist. AID 624114. parental HEK293 calcium flux, Fluo-4 fluorescence ratio; stronger effect = higher value. fluorescence ratio F(max-min)/F0 at 10 µM. 4,000 compounds, 0.4% hits;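 active = calcium fluorescence ratio, averaged over duplicates, at least 3 SD of the buffer-well ratio, meaning a nonspecific response in receptor-free cells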;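 also: untransfected parental HEK293 lacking MrgX1 used as counterscreen for MrgX1 allosteric activators; fluorescence change taken during the second addition on a kinetic imager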
# HEK293 Ca cntr2 = counter-screen for MrgX1 activators: effect in parental HEK293 cells. shares compounds with MrgX1 antagonist. Fluo-4 calcium fluorescence (FDSS); stronger effect = higher value. fluorescence ratio F(max-min)/F0 at 10 µM. 4,000 compounds, 8.7% hits;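 active = calcium fluorescence ratio at least three times the spread of buffer wells, meaning a non-specific response in parental cells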
# Starred values were filed as active, the others as inactive; i = inactive; · = no result shown. Most compounds without a hit are left out; they make up all but 3.5% or so of the library.
SMILES,MrgX1 antagonist,RGS4 block,MrgX1 PAM,MrgX1 ag,RGS4 pot,MrgX1 ant reconf,HEK293 Ca flux,HEK293 Ca counter,HEK293 Ca cntr2
OC1CCN(CC(O)C(F)(F)F)CC1 (configuration not stated),-5.67*,i,i,i,i,i,i,i,i
O=C(NCCCN1CCCC1)c1cc2c(Cl)nc3ccccc3c2s1,-7.65*,i,i,i,i,i,i,i,i
CN(C)S(=O)(=O)c1ccc(NC(=O)CN2C(=O)NC3(CCCC3)C2=O)cc1,i,i,i,i,i,·,·,·,·
Cc1ccc2c(C(=O)CN3CCOCC3)c(C)[nH]c2c1,i,i,i,i,i,·,·,·,·
COc1cnc(-c2ccccn2)nc1Oc1ccccc1Cl,i,i,i,i,i,·,·,·,·
Nc1ncc2c(n1)-c1ccccc1CC2,-4.82*,i,i,i,i,i,i,i,i
CC1C[C@@]2(NC(=O)NC2=O)C(C)CN1C (some centres not stated),-5.5*,i,i,i,i,i,i,i,i
O=C(Nc1cccnc1)c1ccc(COc2ccccc2Br)cc1,-7.38*,i,i,i,i,i,i,i,i
CC1=C(C(=O)Nc2ccc(C(=O)NCCCN3CCCCC3)cc2)SCCO1,i,i,i,i,i,·,·,·,·
CCc1ccc(CN(C)C(=O)C2CCC(=O)N(Cc3ccccn3)C2)cc1 (configuration not stated),i,i,i,i,i,·,·,·,·
O=[N+]([O-])c1cccc(-c2n[nH]c(=S)n2Cc2ccccc2)c1,-17.2*,i,i,i,i,i,i,i,i
Cc1ccc(S(=O)(=O)NCCC2=CCCCC2)cc1C(N)=O,i,i,i,i,i,·,·,·,·
Cc1cc(C(=O)NC2CCCCC2)c2cc(F)ccc2n1,i,i,i,i,i,·,·,·,·
O=C(CC(=O)N/N=C/c1ccc(C(=O)O)cc1)NCCc1ccccc1,i,i,i,i,i,·,·,·,·
NC(=O)C1CCN(C(=O)NC2CC(=O)N(c3ccc4c(c3)OCCO4)C2)CC1 (configuration not stated),-6.95*,i,i,i,i,i,i,i,i
CC(C)c1c(C(=O)N/N=C/c2ccc(C(F)(F)F)cc2)nnn1-c1nonc1N,i,i,i,i,i,·,·,·,·
O=C(OCc1ccc(F)cc1)c1ccc2c(c1)-c1ccccc1C2=O,i,i,i,i,i,·,·,·,·
O=C(Cc1ccc2c(c1)OCCO2)N1CCN(c2ccccc2)CC1,i,i,i,i,i,·,·,·,·
Cc1oc(C)c2c(=O)ccc3c(c12)OC(N)=C(C#N)C3c1ccccc1Cl (configuration not stated),i,i,i,i,i,·,·,·,·
O=C(CC1C(=O)NCCN1C(=O)Nc1ccccc1)Nc1cc(Cl)ccc1Cl (configuration not stated),i,i,i,i,i,·,·,·,·
CCN(CC)CCCNc1ncnc2ccccc12,i,i,i,i,i,·,·,·,·
N#Cc1ccc(-c2nc3cc(Cl)ccc3c(=O)n2O)cc1,i,i,i,i,i,·,·,·,·
CN(C)c1nc(-c2cn(CCC#N)c3ccccc23)cs1,i,i,i,i,i,·,·,·,·
Cc1ccc(NC(=O)N2CCN(C(=O)C3CCCO3)CC2)cc1 (configuration not stated),-5.87*,i,i,i,i,i,i,i,i
O=C1CC(C(=O)Nc2nccs2)C(c2ccccc2)O1 (configuration not stated),-6.3*,i,i,i,i,i,i,i,i
SMILES,MrgX1 antagonist,RGS4 block,MrgX1 PAM,MrgX1 ag,RGS4 pot,MrgX1 ant reconf,HEK293 Ca flux,HEK293 Ca counter,HEK293 Ca cntr2
C/C(=N/OCO/N=C(/C)c1ccc(F)cc1)c1ccc(F)cc1,i,i,i,i,i,·,·,·,·
COc1cc2cc3c(N)c(C(=O)Nc4sc(C)c(C)c4C#N)sc3nc2cc1OC,-6.22*,i,i,i,i,74.2%*,i,i,i
O=C(c1cccc(-n2cccc2)c1)N1CCN(S(=O)(=O)c2c(F)cccc2F)CC1,-6.1*,i,i,i,i,i,i,i,i
CC(=O)Oc1c(Cl)cc(N(C(C)=O)S(=O)(=O)c2ccccc2)c2ccccc12,i,i,i,i,i,·,·,·,·
Cc1ccc(S(=O)(=O)NCC(=O)N(CCc2ccccc2)CC(=O)NCc2ccco2)cc1,·,i,·,·,i,·,·,·,·
CC(=O)NC1(c2ccccc2)CCN(CC(=O)N2CCC(C)CC2)CC1,i,i,i,i,i,·,·,·,·
CCOC(=O)c1c(S(=O)(=O)NCc2ccc(C)o2)c(C)n(C)c1C,i,i,i,i,i,·,·,·,·
O=c1c2c([nH]n1-c1ccccc1)CCSC2,i,i,i,i,i,·,·,·,·
COc1ccc(NS(=O)(=O)c2ccc(C(=O)N3CCN(Cc4ccccc4)CC3)cc2)cc1,-5.86*,i,i,i,i,i,i,i,i
Cn1c(=O)c2ccccc2n(Cc2ccccc2Cl)c1=O,i,i,i,i,i,·,·,·,·
CC(=O)c1cccc(S(=O)(=O)NC2CC2)c1,-6.76*,i,i,i,i,i,i,i,i
O=C(CSc1nnc(-c2ccccc2Cl)o1)N1CCCCC1,-4.86*,i,i,i,i,i,i,i,i
Cc1ccc(-c2nc(NC(=O)c3ccc(S(=O)(=O)N(CCC#N)CCC#N)cc3)sc2-c2ccccc2)cc1,i,i,i,i,i,·,·,·,·
COC(c1ccccc1)c1nnc(CCC(=O)N2CCN(C3CCCC3)CC2)o1 (configuration not stated),-6.32*,i,i,i,i,i,i,i,i
COc1cc(OC)cc(C(=O)NNC(=O)CCC(=O)c2cccs2)c1,i,i,i,i,i,·,·,·,·
Cc1cccc(C)c1NC(=O)NC1CC2CCC(C1)N2Cc1cccs1 (configuration not stated),-7.51*,i,i,i,i,i,i,i,i
O=C(CCc1ccccc1)NCc1ccc2c(c1)OCO2,i,i,i,i,i,·,·,·,·
CCc1ccccc1NC(=O)c1cccc(NC(=O)/C=C/c2ccco2)c1,i,i,i,i,i,·,·,·,·
